Compounds with a hit are over-represented: about 3.5% of the library has one in this group of screens.
RGS4 inh = human RGS4 inhibition. P49798. HEK293 M3R/RGS4 inducible, Fluo-4 calcium flux; hits give high values; triggered by carbachol at its EC20. B-score at 10 µM. 310,000 tested, 0.45% active;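 active means B-score, a plate-corrected calcium signal, over three deviations above library mean, with baseline fluorescence within five deviations of library mean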;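 further: RGS4 expression induced by doxycycline in cells with stable M3 receptor; B-score is computed from the integrated fluorescence ratio over baseline after carbachol; higher B-score means a larger calcium signal and so more RGS4 inhibition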
Target sequence (P49798 whole entry, looked up): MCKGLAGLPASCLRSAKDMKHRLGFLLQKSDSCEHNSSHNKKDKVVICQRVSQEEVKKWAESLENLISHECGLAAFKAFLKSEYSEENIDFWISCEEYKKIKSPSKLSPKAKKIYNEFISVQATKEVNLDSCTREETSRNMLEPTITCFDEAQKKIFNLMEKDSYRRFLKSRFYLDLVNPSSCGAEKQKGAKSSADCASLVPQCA
MrgX1 antag = blocks BAM8-22 activation of human MrgX1 receptor. 310,000 tested, 1.3% active. B-score at 10 µM. Q96LB2. MRGX1-HEK293 calcium flux, Fluo-4, BAM8-22 antagonism; hits give low values;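 active means calcium-response B-score plate-corrected more than 3 library SD below zero, starting fluorescence within 5 deviations, no agonist response on first addition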;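 further: peak minus trough fluorescence over baseline after final BAM8-22 challenge near maximal dose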
Target sequence (Q96LB2 whole entry, looked up): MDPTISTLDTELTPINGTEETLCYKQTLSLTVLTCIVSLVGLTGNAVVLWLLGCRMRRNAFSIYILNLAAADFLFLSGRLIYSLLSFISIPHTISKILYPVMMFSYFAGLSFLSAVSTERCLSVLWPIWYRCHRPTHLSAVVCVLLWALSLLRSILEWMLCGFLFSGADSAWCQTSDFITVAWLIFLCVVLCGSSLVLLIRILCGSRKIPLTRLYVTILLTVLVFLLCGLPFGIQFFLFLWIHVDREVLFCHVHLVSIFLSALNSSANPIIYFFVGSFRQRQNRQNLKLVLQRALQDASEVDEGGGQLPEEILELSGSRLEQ
MrgX1 agonist = agonists of human MrgX1 receptor. AID 588627. MrgX1-HEK293 cells, Fluo-4 calcium fluorescence, agonist mode; hits give high values. 310,000 tested, 0.44% active. B-score at 10 µM;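 active means calcium response B-score plate-corrected fluorescence ratio at least 3 library SD, with starting fluorescence B-score inside 5 SD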
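System – MrgX1-expressing HEK293 cells · Incubation – cells plated overnight, dye loaded 0.5 h 37 °C, 0.5 h room temperature · Technique – kinetic Fluo-4 NW fluorescence of intracellular calcium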
MrgX1 allo act = human MrgX1 positive allosteric modulation, primary screen. Q96LB2. MrgX1-HEK293, Fluo-4 calcium flux, FDSS; hits give high values. B-score at 10 µM. 310,000 tested, 0.63% active. AID 588675;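 active means plate-corrected calcium response at least 3 library SD above typical, normal starting fluorescence, not activating the receptor alone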;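 further: compound read alongside a low EC10 to EC30 dose of BAM8-22 agonist; peak minus trough fluorescence over baseline measured at the second addition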
RGS4 pot = RGS4 potentiation or activation. HEK293 M3R/inducible RGS4, carbachol calcium flux Fluo4; hits give low values. B-score at 10 µM. 310,000 tested, 0.92% active. AID 463111;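 active means B-score of the integrated calcium signal more than 4 SD below the library mean, with starting fluorescence not abnormally high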;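 further: negative B-score means reduced calcium response which marks RGS4 activation or potentiation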
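Material: M3R-expressing HEK293 line, RGS4 induced by doxycycline | Schedule: Overnight RGS4 induction, 30 min dye load 37 °C, 20 min compound RT | Measured by: Fluo4 fluorescence kinetic imaging of calcium | Read-out: Integrated calcium ratio converted to B score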
* marks the source's active call; other numbers are inactive results; i = inactive; . = no result given.

SMILES | RGS4 inh | MrgX1 antag | MrgX1 agonist | MrgX1 allo act | RGS4 pot
CC1(C)Oc2ccc3ccc(=O)oc3c2/C(=C/NC2CCCCC2)C1=O | i | i | i | i | -7*
COc1cccc(-c2nnc(SCC(=O)NCc3ccc4c(c3)OCO4)n2Cc2ccco2)c1 | i | i | i | i | i
Clc1ccccc1-c1nc(-c2ccncc2)no1 | i | i | i | i | i
CCOC(=O)c1ccc(Nc2nc(-c3cccnc3)nc3ccccc23)cc1 | i | i | i | i | -7.1*
O=C(Nc1nc2c(F)cc(F)cc2s1)c1ccc([N+](=O)[O-])o1 | i | i | i | 8.6* | i
COc1ccc(-n2c(=O)[nH]c3cc(C(=O)NCCc4ccccc4)ccc3c2=O)cc1OC | i | i | i | i | i
COc1ccc(/C=C/C(=O)Nc2sc3c(c2C(=O)NCc2cccnc2)CCCC3)cc1 | i | i | i | i | -8.7*
Cc1ccc(S(=O)(=O)NCCCNS(=O)(=O)c2ccccc2)cc1 | i | i | i | i | i
CCC1S/C(=N/N=C/c2ccco2)N(Cc2ccccc2C)C1=O (centres undefined) | i | i | i | i | i
C=CCn1c(-c2ccccc2[N+](=O)[O-])n[nH]c1=S | i | i | i | i | i
O=C(NNC(=S)NC1CC2C=CC1C2)c1cccnc1 (centres undefined) | i | i | i | i | i
CC1OC(OC2C(OC3C(O[C@H]4CC[C@]5(C)C6C=C[C@]78OC[C@@]9(CC[C@@H](C)[C@H](C)C97)[C@H](O)C[C@@]8(C)[C@]6(C)CC[C@H]5C4(C)C)OC(C)C(O)C3O)OC(CO)C(O)C2O)C(O)C(O)C1O (some centres undefined) | i | . | . | . | -7.4*
Cc1ccc(N2CCN(S(=O)(=O)c3ccc4oc(=O)ccc4c3)CC2)c(C)c1 | i | i | i | i | i
CCCNC(=O)c1ccccc1NC(=O)COc1cccc2c1OC(C)(C)C2 | i | i | i | i | i
CC(=O)NC(=S)Nc1ccc(N2CCOCC2)c(S(=O)(=O)Nc2cc(Cl)ccc2Cl)c1 | i | i | i | i | i
Cc1ccccc1NC(=O)c1ccc2c(c1)OCCO2 | i | i | i | i | i
O=C1C2C3C=CC(C4CC34)C2C(=O)N1/N=C/c1ccc(-c2ccc(Cl)cc2[N+](=O)[O-])o1 (centres undefined) | i | i | i | i | -8.5*
CN(C)S(=O)(=O)c1ccc(Cl)c(NC(=O)COc2ccccc2[N+](=O)[O-])c1 | i | i | i | i | i
CC1Cc2ccccc2N1C(=O)CSc1nc2c(c(=O)n(C)c(=O)n2C)n1Cc1ccccc1 (centres undefined) | i | i | i | i | -7.2*
O=C(Nc1ccc(O)cc1)c1ccc2c(c1)C(=O)N(N1C(=O)c3ccccc3C1=O)C2=O | i | -5.8* | i | i | i
CC1(c2ccccc2)NC(=O)N(CC(=O)Nc2ccc3c(c2)OCO3)C1=O (centres undefined) | i | i | i | i | i
CN1CC=C2C(C#N)=C(N)C(C#N)(C#N)C(c3cccc(Cl)c3Cl)C2C1 (centres undefined) | i | -5.5* | i | i | i
CCN1C(=O)/C(=C\N2CCN(C)CC2)SC1=S | i | -4.6* | i | i | i
Cc1ccccc1-c1oc(C)c(C)[n+]1[O-] | i | i | i | 7.8* | i
Cc1ccc(NC2=C(CC(=O)O)C(c3ccccc3)N(c3ccc(C)cc3)C2=O)cc1 (centres undefined) | i | i | i | i | i
SMILES | RGS4 inh | MrgX1 antag | MrgX1 agonist | MrgX1 allo act | RGS4 pot
N#C/C(=C\c1ccc(N2CCCCC2)o1)C(=O)Nc1cccc(Br)c1 | i | i | 53* | i | i
CCOC(=O)c1cc(-c2ccc(/C=C3/C(=O)N(c4ccc(C(=O)O)cc4)N=C3C)o2)ccc1Cl | i | i | i | i | -7.3*
COc1ccc(NC(=S)NNC(=O)c2ccco2)c(OC)c1 | i | -5.3* | i | i | i
CCCCNC(=S)Nc1ccc([N+](=O)[O-])cc1 | i | -5.6* | i | i | i
CCOC(=O)C1CCN(C(=O)Nc2ccc3nc(-c4ccco4)c(-c4ccco4)nc3c2)CC1 | i | -5* | i | i | i
CCc1ccc2nc(N(CCCN(C)C)C(=O)c3ccc(S(=O)(=O)N4CCCc5ccccc54)cc3)sc2c1 | i | i | i | i | -7.3*
CN(C(=O)COc1ccccc1C(=O)NCCOc1ccccc1)c1ccccc1 | i | -5.7* | i | i | -9.2*
COc1ccc(/C=C2\SC(=S)N(C(C(=O)O)c3ccccc3)C2=O)c(OC)c1 (centres undefined) | i | -5.2* | i | i | i
CCOP(=O)(c1ccccc1)c1nc(-c2ccc(F)cc2)oc1N1CCCCC1 (centres undefined) | i | i | 38* | i | i
COc1ccc(/C=N/NC(=O)CCn2cnc(-c3ccccc3)c2-c2ccccc2)cc1OC | i | -5.6* | i | i | i
Cc1ccc(C(C(=O)NC2CCCCC2)N2CCCC2)cc1 (centres undefined) | i | i | i | i | i
COc1cc(/C=C(\C#N)c2nc(-c3cc4ccccc4oc3=O)cs2)ccc1O | i | -9.2* | i | i | i
COc1ccc(C(=O)Cc2ccc3c(c2)OCO3)c(O)c1 | i | i | i | i | i
CC(C)c1ccc2oc(=O)cc(CN3CCOCC3)c2c1 | i | i | i | i | i
Cc1ccc(O)c(C(CC(=O)NC2CCCCC2)c2ccccc2)c1 (centres undefined) | i | i | i | i | i
O=C(Cc1ccc(F)cc1)NC1CCS(=O)(=O)C1 (centres undefined) | i | i | i | i | i
COc1ccc2nc(NC(=O)c3ccc([N+](=O)[O-])o3)sc2c1 | i | i | i | 12* | i
CN=c1scc(-c2ccccc2F)n1/N=C/c1ccc[nH]1 | i | i | i | 7* | i
CCOc1ccc(Br)cc1CC(=O)O | i | i | i | i | i
O=C(c1ccc(Cl)cc1[N+](=O)[O-])N(Cc1ccccc1)Cc1ccccc1 | i | i | i | i | i
C/C(N)=C(/C#N)C(=O)CSc1nc2ccccc2c(=O)n1-c1ccccc1C | i | i | i | i | i
CON(C)c1nc(C2CCCCC2)c2cc(C)ccc2n1 | i | i | i | i | i
O=[N+]([O-])c1cccc(S(=O)(=O)N/N=C\c2ccc3c(c2)OCO3)c1 | i | i | i | 13* | i
Nc1ccc2c3c(cccc13)C(=O)N(c1ccccc1)C2=O | i | . | . | . | i
CS(=O)(=O)N(CC(=O)NCc1ccccc1)c1ccc(Cl)cc1 | i | i | i | i | i
COc1ccc(NC(=O)CN(C)C(=O)c2cc(-c3ccc(Cl)cc3)nc3ccccc23)cc1 | i | i | i | i | -8*
CCOc1cc(/C=N/NC(=O)c2cc3c(ccc4ccccc43)o2)ccc1O | i | i | i | i | i
